Reference: EPA's CvTdb concentration-time database

What was measured:
[1] = tested on: Rat; experiment: concentration in liver after dosing; settings: 24 h; dosed: Perfluorooctane Sulfonate; 2 mg/kg; oral; Female; Harlan Sprague Dawley
[2] = tested on: Rat; experiment: concentration in brain after dosing; settings: 24 h; dosed: Perfluorooctane Sulfonate; 2 mg/kg; oral; Female; Harlan Sprague Dawley
[3] = tested on: Rat; experiment: concentration in brain after dosing; settings: 864 h; dosed: Perfluorooctane Sulfonate; 20 mg/kg; oral; Male; Harlan Sprague Dawley
[4] = tested on: Rat; experiment: concentration in kidney after dosing; settings: 1848 h; dosed: Perfluorooctane Sulfonate; 20 mg/kg; oral; Male; Harlan Sprague Dawley
[5] = tested on: Rat; experiment: concentration in kidney after dosing; settings: 24 h; dosed: Perfluorooctane Sulfonate; 20 mg/kg; oral; Female; F344
[6] = tested on: Rat; experiment: concentration in kidney after dosing; settings: 24 h; dosed: Perfluorooctane Sulfonate; 20 mg/kg; oral; Female; F344; remark: listed apart in the source
[7] = tested on: Rat; experiment: concentration in kidney after dosing; settings: 24 h; dosed: Perfluorooctane Sulfonate; 20 mg/kg; oral; Male; Harlan Sprague Dawley
[8] = tested on: Rat; experiment: concentration in kidney after dosing; settings: 6 h; dosed: Perfluorooctane Sulfonate; 2 mg/kg; oral; Female; Harlan Sprague Dawley
[9] = tested on: Rat; experiment: concentration in kidney after dosing; settings: 24 h; dosed: Perfluorooctane Sulfonate; 2 mg/kg; oral; Female; Harlan Sprague Dawley
[10] = tested on: Rat; experiment: concentration in kidney after dosing; settings: 1848 h; dosed: Perfluorooctane Sulfonate; 2 mg/kg; oral; Female; Harlan Sprague Dawley
[11] = tested on: Rat; experiment: concentration in plasma after dosing; settings: 1 h; dosed: Gemfibrozil; 50 mg/kg; oral; Male; Sprague-Dawley
[12] = tested on: Rat; experiment: concentration in plasma after dosing; settings: 18 h; dosed: Gemfibrozil; 4.29 mg/kg; oral; Male; Sprague-Dawley
[13] = tested on: Rat; experiment: concentration in plasma after dosing; settings: 0.25 h; dosed: Gemfibrozil; 50 mg/kg; oral; Male; Sprague-Dawley
[14] = tested on: Rat; experiment: concentration in plasma after dosing; settings: 10 h; dosed: Gemfibrozil; 4.29 mg/kg; oral; Male; Sprague-Dawley
[15] = tested on: Rat; experiment: concentration in liver after dosing; settings: 12 h; dosed: Perfluorohexanoic Acid; 80 mg/kg; oral; Male; Harlan Sprague Dawley
[16] = tested on: Rat; experiment: concentration in brain after dosing; settings: 0.5 h; dosed: Perfluorohexanoic Acid; 80 mg/kg; oral; Female; Harlan Sprague Dawley
[17] = tested on: Rat; experiment: concentration in plasma after dosing; settings: dosed: Perfluorohexanoic Acid, 40 mg/kg, oral, Male, Harlan Sprague Dawley
[18] = tested on: rat; experiment: amount in urine after dosing (umol); settings: inhalation, duration: 4 hr, F344 (Harlan Winkelmann)
[19] = tested on: human; experiment: concentration in expired air after dosing; settings: dosed: trichloroethylene, 100 ppm, inhalation, duration: 4 hr, person
How it was run: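 A PubMed search, classifier screening and manual review identified published in vivo toxicokinetic studies, which together with two structured collections supplied concentration-versus-time and amount-versus-time points. Points were mostly digitised from plot screenshots with WebPlotDigitizer, otherwise copied from tables. Dose, route, subject details and medium were hand-curated from each paper, and sampling and analytical methods are those of the sources, often unreported.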

[20] = tested on: Rat; experiment: concentration in brain after dosing; settings: 0.5 h; dosed: Fluorotelomer alcohol 8+2; 80 mg/kg; oral; Female; Harlan Sprague Dawley
[21] = tested on: Rat; experiment: concentration in brain after dosing; settings: 3 h; dosed: Fluorotelomer alcohol 8+2; 80 mg/kg; oral; Female; Harlan Sprague Dawley
[22] = tested on: Rat; experiment: concentration in kidney after dosing; settings: 1 h; dosed: Fluorotelomer alcohol 8+2; 24 mg/kg; oral; Male; Harlan Sprague Dawley
[23] = tested on: Rat; experiment: concentration in plasma after dosing; settings: dosed: 678-39-7, 40 mg/kg, iv, Female, Harlan Sprague-Dawley
[24] = tested on: Rat; experiment: concentration in plasma after dosing; settings: 3 h; dosed: Fluorotelomer alcohol 8+2; 12 mg/kg; oral; Male; Harlan Sprague Dawley
[25] = tested on: Rat; experiment: concentration in brain after dosing; settings: 0.2 h; dosed: 2-Methyltetrahydrofuran; 40 mg/kg; iv; Male; Harlan Sprague Dawley
[26] = tested on: Rat; experiment: concentration in plasma after dosing; settings: 7 min; dosed: 2-Methyltetrahydrofuran; 40 mg/kg; iv; Male; Harlan Sprague Dawley
[27] = tested on: Rat; experiment: concentration in plasma after dosing; settings: 7 min; dosed: 2-Methyltetrahydrofuran; 40 mg/kg; iv; Male; Harlan Sprague Dawley; remark: listed apart in the source
[28] = tested on: Rat; experiment: concentration in plasma after dosing; settings: 0.2 h; dosed: 2-Methyltetrahydrofuran; 40 mg/kg; iv; Male; Harlan Sprague Dawley
[29] = tested on: Rat; experiment: concentration in plasma after dosing; settings: 7 min; dosed: 2-Methyltetrahydrofuran; 40 mg/kg; iv; Male; Harlan Sprague Dawley; remark: listed apart in the source

O=S(=O)([O-])C(F)(F)C(F)(F)C(F)(F)C(F)(F)C(F)(F)C(F)(F)C(F)(F)C(F)(F)F [Perfluorooctane Sulfonate]
concentration in liver [1]: 20600 ng/g
concentration in brain [2]: 553 ng/g
concentration in brain [3]: 2500 ng/g
concentration in kidney [4]: 4810 ng/g
concentration in kidney [5]: 127000 ng/g
concentration in kidney [6]: 132000 ng/g
concentration in kidney [7]: 67900 ng/g
concentration in kidney [8]: 4220 ng/g
concentration in kidney [9]: 5720 ng/g
concentration in kidney [10]: 860 ng/g

Cc1ccc(C)c(OCCCC(C)(C)C(=O)O)c1 [Gemfibrozil]
concentration in plasma [11]: 7680 ng/mL
concentration in plasma [12]: 127 ng/mL
concentration in plasma [13]: 79300 ng/mL
concentration in plasma [14]: 189 ng/mL

O=C(O)C(F)(F)C(F)(F)C(F)(F)C(F)(F)C(F)(F)F [Perfluorohexanoic Acid]
concentration in liver [15]: 2130 ng/g
concentration in brain [16]: 1270 ng/g
concentration in plasma ([17]; 0.75 h): 78200 ng/mL
concentration in plasma ([17]; 12 h): 5210 ng/mL

CC(C)(O)C(=O)O [2-hydroxyisobutyrate]
amount in urine ([18]; 5.92 h, dosed: ethyl tert-butyl ether, 4.5 ppm): 0.229
amount in urine ([18]; 5.923 h, dosed: methyl tert-butyl ether, 38.7 ppm): 1.23
amount in urine ([18]; 5.99 h, dosed: ethyl tert-butyl ether, 40.6 ppm): 1.23
amount in urine ([18]; 11.86 h, dosed: ethyl tert-butyl ether, 4.5 ppm): 0.657
amount in urine ([18]; 11.94 h, dosed: ethyl tert-butyl ether, 40.6 ppm): 3.65
amount in urine ([18]; 11.94 h, dosed: methyl tert-butyl ether, 38.7 ppm): 6.37
amount in urine ([18]; 11.97 h, dosed: methyl tert-butyl ether, 4.5 ppm): 0.837
amount in urine ([18]; 17.79 h, dosed: ethyl tert-butyl ether, 4.5 ppm): 1.03
amount in urine ([18]; 17.99 h, dosed: methyl tert-butyl ether, 38.7 ppm): 2.57
amount in urine ([18]; 18.01 h, dosed: methyl tert-butyl ether, 4.5 ppm): 0.625
amount in urine ([18]; 18.03 h, dosed: ethyl tert-butyl ether, 40.6 ppm): 5.39
amount in urine ([18]; 23.79 h, dosed: ethyl tert-butyl ether, 4.5 ppm): 0.405
amount in urine ([18]; 23.95 h, dosed: methyl tert-butyl ether, 4.5 ppm): 0.205
amount in urine ([18]; 23.95 h, dosed: methyl tert-butyl ether, 38.7 ppm): 0.915
amount in urine ([18]; 23.98 h, dosed: ethyl tert-butyl ether, 40.6 ppm): 0.922
amount in urine ([18]; 29.73 h, dosed: ethyl tert-butyl ether, 4.5 ppm): 0.355
amount in urine ([18]; 29.93 h, dosed: ethyl tert-butyl ether, 40.6 ppm): 0.521
amount in urine ([18]; 29.93 h, dosed: methyl tert-butyl ether, 38.7 ppm): 0.315
amount in urine ([18]; 29.96 h, dosed: methyl tert-butyl ether, 4.5 ppm): 0.239

ClC=C(Cl)Cl [trichloroethylene]
concentration in expired air ([19]; 0 h): 1940 nM
concentration in expired air ([19]; 0.053 h): 22.4 ppm
concentration in expired air ([19]; 326 s): 12.3 ppm
concentration in expired air ([19]; 0.17 h): 302 nM
concentration in expired air ([19]; 0.2372 h): 3.23 ppm
concentration in expired air ([19]; 0.3175 h): 7.33 ppm
concentration in expired air ([19]; 0.4773 h): 6.01 ppm
concentration in expired air ([19]; 0.5 h): 200 nM
concentration in expired air ([19]; 0.5703 h): 2.6 ppm
concentration in expired air ([19]; 0.97 h): 1.56 ppm
concentration in expired air ([19]; 1 h): 129 nM
concentration in expired air ([19]; 1.022 h): 2.96 ppm
concentration in expired air ([19]; 1.5 h): 101 nM
concentration in expired air ([19]; 2 h): 79 nM
concentration in expired air ([19]; 2.009 h): 0.691 ppm
concentration in expired air ([19]; 2.015 h): 1.22 ppm
concentration in expired air ([19]; 2.5 h): 62 nM
concentration in expired air ([19]; 3 h): 61 nM
concentration in expired air ([19]; 3.5 h): 54 nM
concentration in expired air ([19]; 4 h): 49 nM
concentration in expired air ([19]; 4.021 h): 0.521 ppm
concentration in expired air ([19]; 4.039 h): 1.03 ppm
concentration in expired air ([19]; 4.5 h): 43 nM
concentration in expired air ([19]; 5 h): 42 nM
concentration in expired air ([19]; 5.996 h): 0.868 ppm
concentration in expired air ([19]; 6 h): 33 nM
concentration in expired air ([19]; 6.02 h): 0.517 ppm
concentration in expired air ([19]; 7 h): 27 nM
concentration in expired air ([19]; 7.979 h): 0.777 ppm
concentration in expired air ([19]; 8 h): 21 nM
concentration in expired air ([19]; 9 h): 21 nM
concentration in expired air ([19]; 10 h): 16 nM
concentration in expired air ([19]; 10.1 h): 0.554 ppm

O=C(O)CCC(F)(F)C(F)(F)C(F)(F)C(F)(F)C(F)(F)C(F)(F)C(F)(F)F [Fluorotelomer acid 7+3]
concentration in brain [20]: 152 ng/g
concentration in brain [21]: 1310 ng/g
concentration in kidney [22]: 310 ng/g
concentration in plasma ([23]; 1 h): 1350 ng/mL
concentration in plasma ([23]; 24 h): 347 ng/mL
concentration in plasma [24]: 866 ng/mL

CC1CCCO1 (configuration not stated) [2-Methyltetrahydrofuran]
concentration in brain [25]: 26500 ng/mL
concentration in plasma [26]: 53800 ng/mL
concentration in plasma [27]: 41500 ng/mL
concentration in plasma [28]: 35700 ng/mL
concentration in plasma [29]: 45700 ng/mL

CC(O)C(C)(C)O (configuration not stated) [2-methyl-2,3-butanediol]
amount in urine ([18]; 5.961 h, dosed: tert-amyl methyl ether, 38.4 ppm): 1.13
amount in urine ([18]; 5.981 h, dosed: tert-amyl methyl ether, 3.8 ppm): 0.237
amount in urine ([18]; 11.86 h, dosed: tert-amyl methyl ether, 3.8 ppm): 0.262
amount in urine ([18]; 12.08 h, dosed: tert-amyl methyl ether, 38.4 ppm): 2.25
amount in urine ([18]; 17.94 h, dosed: tert-amyl methyl ether, 3.8 ppm): 0.179
amount in urine ([18]; 17.94 h, dosed: tert-amyl methyl ether, 38.4 ppm): 1.18
amount in urine ([18]; 23.82 h, dosed: tert-amyl methyl ether, 3.8 ppm): 0.0479
amount in urine ([18]; 23.95 h, dosed: tert-amyl methyl ether, 38.4 ppm): 0.366
amount in urine ([18]; 29.9 h, dosed: tert-amyl methyl ether, 3.8 ppm): 0.0229
amount in urine ([18]; 29.96 h, dosed: tert-amyl methyl ether, 38.4 ppm): 0.165
amount in urine ([18]; 35.73 h, dosed: tert-amyl methyl ether, 3.8 ppm): 0.0302
amount in urine ([18]; 36.08 h, dosed: tert-amyl methyl ether, 38.4 ppm): 0.225
amount in urine ([18]; 41.81 h, dosed: tert-amyl methyl ether, 3.8 ppm): 0.024
amount in urine ([18]; 41.88 h, dosed: tert-amyl methyl ether, 38.4 ppm): 0.175
amount in urine ([18]; 47.74 h, dosed: tert-amyl methyl ether, 3.8 ppm): 0.0115
amount in urine ([18]; 47.95 h, dosed: tert-amyl methyl ether, 38.4 ppm): 0.084
